Source: PubChem (several laboratories)
Shown are actives, neighbours in structure and some others; about 12% of the full set was active somewhere.
RAM inhibit – blocks the yeast RAM network | S. cerevisiae dse1pr::URA3 reporter, 5-FOA growth OD615, 2 d; analog-sensitive cbk1-as2 kinase mutant strain | inhibition, % at 50 µM | hit rate 1.8% among 190,000 | AID 868;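 active = inhibition above a set limit, 3 SD over mean compound inhibition, cut at about 8.4% in these data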;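 also: 0% = DMSO-only wells with no growth and 100% = 10 µM 1-NA-PP1 full growth; inhibition rescues growth on 5-FOA so higher OD means more RAM inhibition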
ABCG2 inh – blocks JC-1 efflux by human ABCG2 transporter | hit rate 0.1% among 190,000 | inhibition, % at 6.6 µM | IgMXP3 cells, flow cytometry;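 active = inhibition above 80%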;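 also: 0% = DMSO and 100% = nicardipine control wells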
Target sequence (Q9UNQ0 whole entry, looked up): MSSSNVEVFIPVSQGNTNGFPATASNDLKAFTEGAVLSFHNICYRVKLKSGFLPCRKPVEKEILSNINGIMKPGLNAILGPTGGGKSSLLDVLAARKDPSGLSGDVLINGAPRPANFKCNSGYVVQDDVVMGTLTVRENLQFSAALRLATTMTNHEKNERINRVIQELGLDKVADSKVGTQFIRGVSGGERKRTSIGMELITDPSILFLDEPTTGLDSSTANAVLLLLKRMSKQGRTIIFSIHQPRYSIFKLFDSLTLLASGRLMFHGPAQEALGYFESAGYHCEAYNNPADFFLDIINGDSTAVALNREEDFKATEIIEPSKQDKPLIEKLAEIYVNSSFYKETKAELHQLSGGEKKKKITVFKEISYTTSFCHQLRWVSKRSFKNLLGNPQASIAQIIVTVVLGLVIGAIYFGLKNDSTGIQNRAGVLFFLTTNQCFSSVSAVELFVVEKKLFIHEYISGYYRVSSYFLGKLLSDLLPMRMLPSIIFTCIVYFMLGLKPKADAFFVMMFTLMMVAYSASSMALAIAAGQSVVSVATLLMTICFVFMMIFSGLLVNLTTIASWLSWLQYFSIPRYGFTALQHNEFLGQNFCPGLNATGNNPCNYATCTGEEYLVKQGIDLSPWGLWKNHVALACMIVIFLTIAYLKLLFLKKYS
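material = IgMXP3 (ABCG2) plus far-red-tagged CCRF-Adr (ABCB1) cells | amount = 3 million cells/mL, equal mix of both lines | also added = JC-1 transporter substrate | dosing = one concentration, 6.6 µM final | schedule = 10 min at 25 °C | measured by = flow cytometric JC-1 green MFI at 530 nm | read-out basis = percent efflux inhibition, scaled nicardipine 100% to DMSO 0%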
WT yeast gro inh – growth inhibition of WT yeast, mitochondrial fusion screen; mitochondrial fusion phenotypic screen, WT strain; hit rate 2.1% among 190,000; inhibition, % at 10 µM; in the data active = inhibition above about 58%; tested in S. cerevisiae
ABCB1 block – human ABCB1 inhibition, ABCG2 as counter-screen | P08183 | CCRF-Adr cells, JC-1 efflux, flow cytometry | inhibition, % at 6.6 µM | hit rate 0.067% among 190,000; in the data active = inhibition above about 40%;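 also: 0% = vehicle and 100% = reference inhibitor; higher value means more JC-1 retained so stronger ABCB1 efflux block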
Lmaj promast – reduces viability of Leishmania major promastigotes; resazurin fluorescence viability; inhibition, % at 10 µM; hit rate 9% among 200,000; AID 1063; in the data active = inhibition above about 50%;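 also: promastigotes grown with compound for 44 hours at 28 °C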
Numbers without * were called inactive; / = not tested or not shown.

SMILES	RAM inhibit	ABCG2 inh	WT yeast gro inh	ABCB1 block	Lmaj promast
O=C(O)CC(Cc1ccc(Cl)cc1)C(=O)NCc1ccccc1 (stereo not drawn)	1	11	3	0	-4
Cc1ccc(NC(=S)N2CCCN(Cc3ccc(F)cc3)C2)c(C)c1	1	5	2	1	89*
c1ccc(Nc2nc(-c3ccccn3)cs2)cc1	1	32	46	-1	101*
FC(F)(F)c1cc(-c2ccco2)nc(N2CCN(Cc3ccccc3)CC2)n1	0	3	64	0	6
CN1CCN(NS(=O)(=O)c2ccc(Cl)s2)CC1	0	0	-25	0	55*
NC(=O)C1CCN(C(=O)Cn2cccc2C(=O)c2ccccc2)CC1	-1	1	0	0	-3
OC(COC(c1ccc(Cl)cc1)c1ccc(Cl)cc1)CN1CCc2ccccc2C1 (stereo not drawn)	-1	-1	91	10	50
Cc1cc(C(C)(C)C)ccc1OCCN(C)C	1	2	-3	1	1
Cc1cccc2sc(NC(=O)c3ccc(OCC4CCCO4)cc3)nc12 (stereo not drawn)	7	-2	-14	-1	-2
CC1=CC(C)(C)N2C(=O)C3(C(C#N)=C(N)Oc4cc(C)oc(=O)c43)c3cc(C)cc1c32 (stereo not drawn)	/	/	/	/	91*
O=C(Nc1cccc(Cl)c1Cl)c1cc(S(=O)(=O)NCCc2ccccc2)ccc1F	9.4*	16	7	0	-6
Cc1ccc(C(=O)c2c(NC(=O)c3ccccc3C)sc(C)c2C)cc1	10*	3	-13	1	5
O=C(Nc1ccc(Cc2ccc(NC(=O)C3CC3)c(O)c2)cc1O)C1CC1	1	2	-16	0	52*
CC(=O)NC(NC(=S)Nc1ccc(N=Nc2ccccc2)cc1)C(Cl)(Cl)Cl (stereo not drawn)	4	3	4	3	64*
C=C(C)C1Cc2c(C)nn(-c3nc(C)cc(C)n3)c2C1 (stereo not drawn)	0	25	64*	1	44
CC(=O)Oc1ccc2ccccc2c1C(NC(=O)Cc1ccccc1)c1ccccc1 (stereo not drawn)	9.6*	4	-12	2	28
CCCCSc1nnc(-c2ccccc2N)c(=O)[nH]1	2	22	25	1	-3
COc1cccc(C2CC(c3ccccc3)=NN2S(=O)(=O)c2ccc(C)cc2)c1OC (stereo not drawn)	11*	0	57	0	61*
Cc1ccc(-c2csc(N(C)C(=O)c3c(C)nn(-c4ccccc4)c3Cl)n2)cc1	2	0	9	0	-7
CCCN1CCC(NC(=O)Nc2cc(Cl)ccc2OC)CC1	1	4	-17	1	7
O=C(Nc1ccccc1)c1nccn1Cc1ccc(F)cc1	-1	7	34	0	34
Cc1csc(NC(=O)c2cc3c(s2)CCCCC3)n1	2	4	-11	1	47
Cc1ccc(/C=C/C(=O)N2CCN(c3ncccn3)CC2)o1	2	0	5	1	2
Cc1cc(N2CCCC2)nc2ccc(NC(=S)NC(C)C)cc12	4	3	21	0	99*
CCOc1cc(CNCCSc2nnnn2C)cc(Br)c1OCc1ccccc1F	-1	4	2	2	36
SMILES	RAM inhibit	ABCG2 inh	WT yeast gro inh	ABCB1 block	Lmaj promast
CCC(C)C(NC(N)=O)C(=O)Nc1ccc(C)c(Cl)c1 (stereo not drawn)	-1	13	-12	0	58*
COC(CN(C(=O)CCl)C(C(=O)NC1CCCCC1)c1ccccc1C)OC (stereo not drawn)	3	-1	1	1	68*
CCS(=O)(=O)c1ccc(C(=O)NC2CC2)c(Cl)c1Cl	1	2	-2	1	-6
COc1cc(N/N=C/c2ccccc2O)ncn1	2	4	8	0	82*
Clc1ccc(SCCOCCN2CCc3ccccc3C2)cc1	1	0	61*	0	88*
CC(=O)Nc1cc(C(=O)NCCN2CCN(Cc3ccccc3)CC2)ccc1Sc1ccc(C)cc1	2	11	-5	2	7
O=C(Nc1ccc(Cl)cc1)N1CCN(c2ccc3nnc(-c4ccc(F)cc4)n3n2)CC1	2	0	80*	0	19
CCN1CCN(CCOc2ccc(Cl)cc2)CC1	1	0	-2	0	78*
COc1ccc(OC)c(C2C(C(=O)N(C)C)=C(C)Nc3nc4ccccc4n32)c1 (stereo not drawn)	2	0	6	0	-5
OC1(c2cccc(C(F)(F)F)c2)CCN(Cc2nnnn2Cc2ccccc2)CC1	1	1	1	0	18
CC(=O)NC(=S)NNC(=O)COc1ccc(Br)cc1	0	7	10	0	87*
CCOC(=O)C1=C(N)Oc2cc(O)ccc2C1c1cccnc1 (stereo not drawn)	1	1	-8	1	92*
CN(C)c1ccc(C(=O)/C=C/c2ccc(Br)cc2)cc1	4	-10	-23	-1	90*
COc1c[nH]n(C2CCCCC2)c(=O)c1=O	-2	0	12	0	-4
CN(Cc1ccccc1)C(=O)c1nn2cccnc2c1Cl	-1	8	16	0	-6
CCOC(=O)/C(=C/c1c2ccccc2cc2ccccc12)NC(=O)c1ccccc1	1	3	60*	1	35
COc1ccc(C)cc1NC(=O)c1nc2nc(C)cc(C)n2n1	/	/	/	/	0
CC(c1cccs1)N(Cc1ccco1)C(=S)Nc1ccc(F)c(Cl)c1 (stereo not drawn)	4	6	78*	0	20
Cc1nn(Cc2ccccc2)c(Cl)c1C(=O)OCC#N	1	6	-7	1	-8
COc1ccc(-c2c[n+](CC(=O)OC3CC(C)CCC3C(C)C)c3n2CCC3)cc1 (stereo not drawn)	1	-5	12	0	100*
O=C(c1cccc(Cl)c1)N1CCC(N2CCC(C(=O)N3CCOCC3)CC2)CC1	-1	1	-2	0	42
O=C(c1ccc(=O)[nH]n1)N1CCN(S(=O)(=O)c2ccc3ccccc3c2)CC1	2	-3	-14	0	-9
COc1ccc(CCC(=O)Nc2cccc(Cl)c2)cc1	2	15	-5	0	-7
O=C1N/C(=N/O)S/C1=C/c1cccc([N+](=O)[O-])c1	1	6	7	0	-2
CC(C)(C)c1ccc(OCc2nc(-c3ccccn3)no2)c(Br)c1	4	45	80*	1	21
